From ChEMBL document CHEMBL1138666, “Direct influence of C-terminally substituted amino acids in the Dmt-Tic pharmacophore on delta-opioid receptor selectivity and antagonism” (J Med Chem, 2004)
pIC50, pKi: −log10 of the molar value. Square brackets hold non-standard residues; d marks the D form. Peptide text beside a SMILES is read from it. ξ: configuration not given here. Dmt = Cc1cc(O)cc(C)c1C[C@H](N)C(=O)O; Tic = O=C(O)[C@@H]1Cc2ccccc2CN1; ξTic = O=C(O)C1Cc2ccccc2CN1

Key:
[1] = target: T1, Delta-type opioid receptor (Mus musculus, UniProt P32300); assay: Antagonist activity against deltorphin in mouse vas deferens assay; format: functional, tissue-based; conditions: read-out: pA2 (converted)
T1 sequence (P32300 whole entry): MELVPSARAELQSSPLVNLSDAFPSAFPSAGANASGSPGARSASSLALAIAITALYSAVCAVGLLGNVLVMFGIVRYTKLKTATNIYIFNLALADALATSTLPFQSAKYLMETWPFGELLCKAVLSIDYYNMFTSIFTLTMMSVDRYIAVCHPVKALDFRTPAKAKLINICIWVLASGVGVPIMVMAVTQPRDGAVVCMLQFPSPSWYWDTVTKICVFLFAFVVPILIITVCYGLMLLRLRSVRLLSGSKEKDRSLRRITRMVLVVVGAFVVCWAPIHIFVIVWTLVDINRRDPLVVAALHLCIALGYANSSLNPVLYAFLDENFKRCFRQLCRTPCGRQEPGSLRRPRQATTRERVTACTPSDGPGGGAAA
In short: (§1)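 Mouse vas deferens, field-stimulated with supramaximal-voltage bipolar rectangular pulses. Antagonism was scored as a rightward shift of the deltorphin C log(concentration)-response curve and reported as pA2, the negative log molar antagonist concentration that doubles the agonist concentration needed for the original submaximal response.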

Mu-type opioid receptor [2] = target: T2, Mu-type opioid receptor (Cavia porcellus, UniProt P97266); assay: Inhibition of Opioid receptor mu 1 in guinea pig ileum assay; format: functional, tissue-based
T2 sequence (P97266 whole entry): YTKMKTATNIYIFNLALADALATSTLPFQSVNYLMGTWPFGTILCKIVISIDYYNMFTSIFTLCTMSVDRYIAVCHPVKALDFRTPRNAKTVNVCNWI
In short: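 Male guinea pig ileum myenteric plexus-longitudinal muscle, field-stimulated with supramaximal-voltage bipolar rectangular pulses. Inhibition of the electrically evoked twitch was measured, with dermorphin as reference agonist. IC50 was taken from concentration-response curves, mean ± SE of at least five to six fresh tissues.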

[3] = Binding affinity for rat Opioid receptor mu 1
Rattus norvegicus = species: Rattus norvegicus; assay: Ratio of binding affinities for rat Opioid receptors mu 1 and delta 1
[4] = Binding affinity for rat Opioid receptor delta 1
In short: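 Rat brain synaptosomes (P2), preincubated to remove endogenous opioids and stored at -80 °C in buffered 20% glycerol. […] Filters were PEI-soaked GF/C, washed thrice in ice-cold buffered BSA. Five to eight doses, duplicates, independent preparations; Ki by Cheng-Prusoff, mean ± SE.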

Mu-type opioid receptor [5] = target: T2, Mu-type opioid receptor; assay: Antagonist activity against dermorphin in guinea pig ileum assay; format: functional, tissue-based; conditions: read-out: pA2 (converted)
In short: as §1, with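 “Male guinea pig ileum myenteric plexus-longitudinal muscle,” for “Mouse vas deferens,”, “dermorphin” for “deltorphin C”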

[6] = target: T1, Delta-type opioid receptor; assay: Inhibition of Delta opioid receptor in mouse vas deferens assay; format: functional
In short: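 Mouse vas deferens, field-stimulated with supramaximal-voltage bipolar rectangular pulses. Inhibition of the electrically evoked twitch was measured, with deltorphin C as reference agonist. IC50 was taken from concentration-response curves, mean ± SE of at least five to six fresh tissues.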

Row | Compound | Kb [1] [nM] | pIC50 (Mu-type opioid receptor [2]) | pKi [3] | Ratio (Rattus norvegicus) | pKi [4] | Kb (Mu-type opioid receptor [5]) [nM] | pIC50 [6]
1 | Cc1cc(O)cc(C)c1C[C@H](N)C(=O)N1Cc2ccccc2C[C@H]1C(=O)N[C@H](CC(N)=O)C(=O)O | 5.89 | < 5.00 | 5.40 | 5.4 | 9.13 | – | –
2 | Cc1cc(O)cc(C)c1C[C@H](N)C(=O)N1Cc2ccccc2C[C@H]1C(=O)N[C@H](CCC(N)=O)C(=O)O | 1.23 | < 5.00 | 6.25 | 1.25 | 9.35 | – | –
3 | Cc1cc(O)cc(C)c1C[C@H](N)C(=O)N1Cc2ccccc2C[C@H]1C(=O)N[C@@H](Cc1c[nH]c2ccccc12)C(=O)O (H-[Dmt]-[Tic]-Trp-OH) | 0.269 | 5.82 | 7.80 | – | 10.52 | – | –
4 | Cc1cc(O)cc(C)c1C[C@H](N)C(=O)N1Cc2ccccc2C[C@H]1C(=O)N[C@H](CCC(=O)O)C(N)=O | 2.29 | – | 6.04 | 17.4 | 10.30 | < 7940 | –
5 | CC(=O)NCCCC[C@H](NC(=O)[C@@H]1Cc2ccccc2CN1C(=O)[C@@H](N)Cc1c(C)cc(O)cc1C)C(=O)O | 0.0851 | < 5.00 | 5.98 | 22.4 | 10.40 | – | –
6 | Cc1cc(O)cc(C)c1C[C@H](N)C(=O)N1Cc2ccccc2C[C@H]1C(=O)NC(CO)C(N)=O (single isomer, unassigned) | 8.51 | < 5.00 | 6.85 | 1.12 | 9.89 | – | –
7 | Cc1cc(O)cc(C)c1C[C@H](N)C(=O)N1Cc2ccccc2C[C@H]1C(=O)NC(CCCCN)C(N)=O (single isomer, unassigned) | 13.5 | 5.10 | 7.77 | 24 | 9.15 | – | –
8 | Cc1cc(O)cc(C)c1C[C@H](N)C(=O)N1Cc2ccccc2C[C@H]1C(=O)N[C@@H](CC(=O)O)C(N)=O | 7.59 | < 5.00 | 5.59 | 8.88 | 9.54 | – | –
9 | Cc1cc(O)cc(C)c1C[C@H](N)C(=O)N1Cc2ccccc2C[C@H]1C(=O)N[C@@H](C)C(=O)O | – | < 5.00 | 5.24 | – | 9.54 | – | –
10 | Cc1cc(O)cc(C)c1C[C@H](N)C(=O)N1Cc2ccccc2C[C@H]1C(=O)NC(Cc1c[nH]cn1)C(=O)O (single isomer, unassigned) | 1.91 | < 5.00 | 6.76 | 1.4 | 9.92 | – | –
11 | CC(=O)NCCCC[C@@H](NC(=O)[C@@H]1Cc2ccccc2CN1C(=O)[C@@H](N)Cc1c(C)cc(O)cc1C)C(=O)O | 0.513 | 5.82 | 7.06 | 1.05 | 10.10 | – | –
12 | Cc1cc(O)cc(C)c1C[C@H](N)C(=O)N1Cc2ccccc2C[C@H]1C(=O)NC(CCCN=C(N)N)C(N)=O (single isomer, unassigned) | 126 | 5.18 | 7.82 | 21 | 9.14 | – | –
13 | Cc1cc(O)cc(C)c1C[C@H](N)C(=O)N1Cc2ccccc2C[C@H]1C(=O)N[C@@H](CC(N)=O)C(=O)O | 5.89 | < 5.00 | 7.10 | 73 | 8.96 | – | –
14 | Cc1cc(O)cc(C)c1C[C@H](N)C(=O)N1Cc2ccccc2C[C@H]1C(=O)N[C@H](CC(=O)O)C(N)=O | 7.24 | < 5.00 | 6.44 | 834 | 9.36 | – | –
15 | Cc1cc(O)cc(C)c1C[C@H](N)C(=O)N1Cc2ccccc2C[C@H]1C(=O)NCC(N)=O (H-[Dmt]-[Tic]-Gly-NH2) | 22.4 | < 5.00 | 6.85 | 559 | 9.60 | – | –
16 | Cc1cc(O)cc(C)c1C[C@H](N)C(=O)N1Cc2ccccc2C[C@H]1C(=O)NC(CO)C(=O)O (single isomer, unassigned) | 1.32 | < 5.00 | 5.55 | 10.5 | 9.57 | – | –
17 | Cc1cc(O)cc(C)c1C[C@H](N)C(=O)N1Cc2ccccc2CC1C(=O)N[C@@H](Cc1c[nH]c2ccccc12)C(=O)O (some centres undefined) (H-[Dmt]-[ξTic]-Trp-OH) | – | – | – | 462 | – | – | –
18 | Cc1cc(O)cc(C)c1C[C@H](N)C(=O)N1Cc2ccccc2C[C@H]1C(=O)N[C@H](C)C(=O)O | – | – | – | 20.4 | – | – | –
19 | Cc1cc(O)cc(C)c1C[C@H](N)C(=O)N1Cc2ccccc2C[C@H]1C(=O)NC(C)C(N)=O (stereo in doubt) | 25.1 | < 5.00 | 7.32 | 158 | 9.52 | – | –
20 | Cc1cc(O)cc(C)c1C[C@H](N)C(=O)N1Cc2ccccc2C[C@H]1C(=O)N[C@@H](CCC(=O)O)C(N)=O | < 0.1 | – | 5.87 | 22.6 | 10.22 | – | 5.60
21 | Cc1cc(O)cc(C)c1C[C@H](N)C(=O)N1Cc2ccccc2C[C@H]1C(=O)N[C@@H](CCC(N)=O)C(=O)O | 1.05 | < 5.00 | 6.33 | 1.43 | 9.49 | – | –
